# An excerpt weighted towards active compounds, which were near 4.6% of everything screened.
# MDM2 E3 inh: Mdm2 E3 ligase (human) inhibition; Q00987; cell-based MDM2 ubiquitination luciferase reporter, 2 h; 0 = plate control, 100 = twice control, blank-subtracted; signal enhancement, % at 5 µM; actives 0.11% (n = 210,000);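 active = signal enhancement of 30% or more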;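 note: luminescence tracks abundance of the self-degrading MDM2-luciferase fusion protein; higher signal means inhibition of MDM2 E3 ligase activity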
# Target sequence (Q00987 whole entry, looked up, the tested form may be a part): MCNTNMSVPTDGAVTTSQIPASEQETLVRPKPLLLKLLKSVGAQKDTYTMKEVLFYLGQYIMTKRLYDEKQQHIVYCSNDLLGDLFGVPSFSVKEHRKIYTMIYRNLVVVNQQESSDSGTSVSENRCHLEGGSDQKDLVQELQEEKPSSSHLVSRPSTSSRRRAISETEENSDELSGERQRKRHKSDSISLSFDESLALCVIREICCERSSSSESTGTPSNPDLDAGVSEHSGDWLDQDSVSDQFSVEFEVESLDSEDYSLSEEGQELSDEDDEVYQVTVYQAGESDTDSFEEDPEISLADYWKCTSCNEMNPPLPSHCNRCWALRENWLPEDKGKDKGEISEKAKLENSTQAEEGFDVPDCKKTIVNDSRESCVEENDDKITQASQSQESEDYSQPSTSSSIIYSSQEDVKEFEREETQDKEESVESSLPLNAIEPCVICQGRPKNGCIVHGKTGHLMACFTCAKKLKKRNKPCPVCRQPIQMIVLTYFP
#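 Buffer or medium: Cells held in DMEM | Assay system: Stable mammalian line carrying autodegrading MDM2–luciferase fusion reporter | Quantity: 2000 cells/well | Times: 4 h settle plus 2 h compound, 37 °C | Doses: One concentration, 5 µM, with 0.2% DMSO | Technique: Luminescence with SteadyLite reagent, 15 min at room temperature | Benchmarks: Plate controls and plate blanks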
# APP 5'UTR act: activates APP 5'UTR luciferase reporter. AID 1276. actives 1% (n = 190,000). activation, % at 2 µM. SH-SY5Y APP 5'UTR luciferase reporter, luminescence; zero percent = DMSO vehicle wells;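 active = activation above a set limit, based on mean plus 3 SD of controls, cut at about 140% in these data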
# STAT1 activator: activators of IFN-gamma induced STAT1 signaling; activation (% of control), % at 5.5 µM; actives 2.6% (n = 200,000); NIH 3T3 STAT1-luciferase reporter, luminescence; 100% = IFN-gamma alone, no compound; AID 932;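 active = activation above the screen-wide mean activation plus 3 SD, cut at about 130% in these data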;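 note: raw ratio to IFN-gamma control signal so 100% means no change and 0% no light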
# NF-kB neuron act: raises NF-kB expression in human neuronal cells | NF-kB reporter expression; hits give high values | fold change at 12.5 µM | actives 1.6% (n = 190,000) | AID 1239; in the data active = fold change above about 3.3
# Wee1 stabilizer: blocks degradation of human Wee1 kinase. P30291. HeLa Luc-Wee1K328M stability, luciferase luminescence; 100% = proteasome inhibitor MG132 effect. reporter increase, % at 5 µM. actives 1.2% (n = 220,000). AID 1321;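 active = activation above the mean of all tested compounds plus 3 SD, set per screening run, cut at about 8.8% in these data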;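 note: cells exposed to compound for 20 h before luminescence read; 0% = DMSO alone and 100% = MG132 at 30 µM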
# p97 ATPase inh: inhibitors of human p97 ATPase; P55072; actives 0.42% (n = 220,000); AID 1481; recombinant p97 ATPase, Kinase-Glo ATP luminescence, 3 h; inhibition, % at 8 µM; in the data active = inhibition above about 15%;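 note: 0% = DMSO vehicle and 100% = wells lacking enzyme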
# An asterisk follows results filed as active; x = no result given.
SMILES,MDM2 E3 inh,APP 5'UTR act,STAT1 activator,NF-kB neuron act,Wee1 stabilizer,p97 ATPase inh
CCOc1ccc(NC(=O)Nc2cc(C(C)C)c(O)cc2C)cc1,-8,x,x,x,4,2
COCc1nnc(NC(=O)c2ccc(OC)cc2OC)s1,-22,101,116,4.4*,1,-5
CC(C)Sc1n[nH]c(=O)n1-c1ccccc1,-10,x,x,x,0,6
Cc1ccccc1NC(NC(=O)c1cccs1)C(Cl)(Cl)Cl (stereo not drawn),-9,-12,92,0.87,-3,-1
NNC(=O)CNC(c1ccccc1)c1cc(Br)ccc1NC(=O)c1ccc(Br)cc1 (stereo not drawn),-8,17,96,1.1,-4,10
COc1ccc(NC(=O)C(CC(=O)O)C(C)c2ccccc2)cc1 (stereo not drawn),-11,0,102,1.1,-1,1
O=C(COc1ccc([N+](=O)[O-])cc1)NCCC1=CCCCC1,x,-6,104,0.95,1,6
O=C(NCC(=O)N(CC1CCCO1)C(C(=O)NC1CCCCC1)c1cccnc1)c1cccs1 (stereo not drawn),-11,8,102,0.87,5,0
CCOc1cc(C)c(Cl)cc1S(=O)(=O)NCCOC,0,0,99,1,9.5*,1
O=C(Nc1ncccn1)c1ccc([N+](=O)[O-])cc1,-10,3,108,1.1,-1,7
C/C(=N/NC(=O)c1ccccn1)c1ccc(O)cc1,-20,x,x,x,-1,8
O=C(N=C1N=C2C=CC(Br)=CN2Cc2ccccc21)c1ccc([N+](=O)[O-])cc1[N+](=O)[O-],-19,x,x,x,11*,0
Cc1ccc(C2CCN(C(=O)Nc3ccccc3)C2)cc1 (stereo not drawn),-14,66,125,2.5,1,-1
O=C(Cn1nnc2ccccc21)NCc1ccccc1,-18,59,144*,2.4,-1,6
O=C(NCCc1ccccc1)c1nc(-c2cccs2)no1,-12,20,119,1.2,0,0
Cc1ccc(Nc2ccccc2)cc1,x,-4,96,1.2,3,-5
CCOc1ccc(NC(=O)c2ccc(CC)s2)c([N+](=O)[O-])c1,-16,79,133*,1.8,-1,-1
Cc1ccc(CSc2nc3ccncc3[nH]2)cc1,-64,148*,35,5.2*,-5,-27
COc1cc(/C=N/Nc2ccc(C(=O)O)cc2)ccc1O,-66,89,75,3,3,2
COC(=O)c1ccc(NC(=O)CNC(=O)C2CCCCC2)c(C)c1,-10,6,95,1.1,10*,5
CC1CCN(c2c(NCC3CCC(C(=O)NCc4ccccc4Cl)CC3)c(=O)c2=O)CC1 (stereo not drawn),x,32,90,1.2,1,9
CC(C)N=C1NN=C(c2cccs2)CS1,-27,103,134*,3.5*,3,1
S=c1nc(-c2ccccc2Cl)n(Cc2cccnc2)c2c1CCCC2,-4,16,90,1.1,-4,1
COc1ccc(-n2c(C)cc(C3=NNC(=NC4CC4)SC3)c2C)cc1,-18,93,42,1.3,3,22*
Cc1ccc(C(=O)Nc2ccc3c(c2)OCO3)cc1,-7,142*,82,4.9*,-2,-7
SMILES,MDM2 E3 inh,APP 5'UTR act,STAT1 activator,NF-kB neuron act,Wee1 stabilizer,p97 ATPase inh
COc1cc(O)sc1C=Nc1ccc(Cl)cc1Cl,-8,20,110,1.3,4,-6
O=C(NNc1nc2ccccc2s1)Nc1ccccc1,-12,115,138*,1.7,1,-2
O=C(c1ccc(COc2ccc3ccccc3c2)o1)N1N=C(C(F)F)CC1(O)C(F)F (stereo not drawn),-8,23,103,1.2,-1,-6
Cc1ccc2cc(C#N)c(SCc3nnc(-c4ccccc4[N+](=O)[O-])o3)nc2c1,-20,28,96,4.7*,-1,-4
Cc1ccc(/C=c2\sc3n(c2=O)CN(c2ccc(Br)cc2)CN=3)o1,-2,-8,103,1.1,0,0
Cc1cc(NC(=O)c2ccc3c(c2)OCO3)no1,-17,92,118,2.9,-2,1

# High-throughput results (PubChem BioAssay)
